# Reference: ChEMBL document CHEMBL4334444, “Studies of Jatrogossone A as a Reactive Oxygen Species Inducer in Cancer Cellular Models” (J Nat Prod, 2019)
# Active and inactive are the calls of the source. The rule behind the calls is not given here.
# Key:
# [1] = test system: KOPN-8; experiment: Cell cycle arrest in human KOPN8 cells assessed as increase in accumulation at S phase at 2 uM incubated for 24 hrs by propidium iodide staining based flow cytometric analysis; format: functional
# How it was run: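 KOPN-8 cells plated at 1.00 × 10^6 cells/plate and held 12 h at 37 °C in 5% CO2, then treated for 24 h. Cells were fixed in cold methanol, RNase-treated and stained with PI (50 μg/mL). Cell-cycle distribution by flow cytometry, with DMSO as vehicle control.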
# [2] = test system: U2OS; experiment: Induction of ROS generation in human U2OS cells at 10 to 30 uM incubated for 1 hr by CellROX green reagent based fluorescence assay; format: functional, cell-based
# How it was run: (§1)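 CellROX green assay in MCF-7 or U2OS cells. Cells were exposed to test compound for 1 h at 37 °C alongside 0.5% DMSO (negative control) and menadione 10–30 μM (positive control), with or without NAC (50–500 μM) as scavenger. CellROX was then added at 5 μM final for 30 min. Cells were PBS-washed, fixed in 4% paraformaldehyde for 15 min, and fluorescence read at 535 nm.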
# [3] = test system: KOPN-8; experiment: Induction of apoptosis in human KOPN8 cells assessed as increase in cleaved caspase 7 level at 10 uM by Western blot analysis; format: functional, cell-based
# How it was run: (§2)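 Western blot of KOPN-8 and MCF-7 lysates made in RIPA-type buffer (Tris pH 7.5, Triton X-100, deoxycholate, SDS) with protease and phosphatase inhibitors. 30 μg protein per lane was run on 4–12% Bis-Tris SDS-PAGE and transferred to nitrocellulose. Blots were probed for cleaved caspase-7 and PARP-1 and detected with IR-dye secondaries. Menadione served as positive control: 10 μM in KOPN-8, 30 μM in MCF-7. Blots are representative of three independent experiments.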
# [4] = test system: MCF7; experiment: Induction of ROS generation in human MCF7 cells at 10 to 30 uM incubated for 1 hr by CellROX green reagent based fluorescence assay; format: functional, cell-based
# How it was run: (§3)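 CellROX green ROS assay: cells exposed 1 h at 37 °C (30 μM) with DMSO 0.5% (v/v) negative control, menadione 10 μM positive control, ± NAC (100 μM per figure legend). CellROX green added at 5 μM final, 30 min more; washed, fixed in 4% paraformaldehyde 15 min, fluorescence read at 485 ex/535 em. Mean and SD of at least three experiments; two-way ANOVA.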
# [5] = test system: MCF7; experiment: Induction of ROS generation in human MCF7 cells at 10 to 30 uM incubated for 1 hr in presence of NAC by CellROX green reagent based fluorescence assay; format: functional, cell-based; how it was run: as §3
# [6] = test system: MCF7; experiment: Induction of apoptosis in human MCF7 cells assessed as increase in cleaved PARP 1 level at 30 uM by Western blot analysis; format: functional, cell-based; how it was run: as §2
# [7] = test system: U2OS; experiment: Induction of ROS generation in human U2OS cells at 10 to 30 uM incubated for 1 hr in presence of NAC by CellROX green reagent based fluorescence assay; format: functional, cell-based; how it was run: as §1
# [8] = test system: KOPN-8; experiment: Induction of apoptosis in human KOPN8 cells assessed as increase in cleaved PARP 1 level at 10 uM by Western blot analysis; format: functional, cell-based; how it was run: as §2
# [9] = test system: MCF7; experiment: Induction of apoptosis in human MCF7 cells assessed as increase in cleaved caspase 7 level at 30 uM by Western blot analysis; format: functional, cell-based; how it was run: as §2
SMILES,Activity [1],Activity [2],Activity [3],Activity [4],Activity [5],Activity [6],Activity [7],Activity [8],Activity [9]
CN[C@@H]1C[C@H]2O[C@@](C)([C@@H]1OC)n1c3ccccc3c3c4c(c5c6ccccc6n2c5c31)C(=O)NC4,Active,–,–,–,–,–,–,–,–
CC1=CC(=O)c2ccccc2C1=O,–,Active,Active,Active,inactive,Active,inactive,Active,Active
